From ChEMBL document CHEMBL3352173, “Optimization of pyrrolamide topoisomerase II inhibitors toward identification of an antibacterial clinical candidate (AZD5099)” (J Med Chem, 2014)
In brackets after ≈: the same amount, converted by molar mass.

What was measured:
[1] = test system: Haemophilus influenzae; test: Antimicrobial activity against Haemophilus influenzae by broth microdilution/CLSI method; assay type: functional; settings: Haemophilus influenzae; for MIC: read-out: MIC
[2] = test system: Enterococcus faecalis; test: Antimicrobial activity against Enterococcus faecalis by broth microdilution/CLSI method; assay type: functional
[3] = test system: Haemophilus influenzae; test: Antimicrobial activity against amoxicillin-resistant Haemophilus influenzae by broth microdilution/CLSI method; assay type: functional
[4] = test system: Staphylococcus aureus; test: Antimicrobial activity against Staphylococcus aureus by broth microdilution/CLSI method; assay type: functional
[5] = test system: Enterococcus faecium; test: Antimicrobial activity against Enterococcus faecium by broth microdilution/CLSI method; assay type: functional
[6] = test system: Staphylococcus aureus; test: Antimicrobial activity against methicillin, quinolone-resistant Staphylococcus aureus by broth microdilution/CLSI method; assay type: functional; settings: Staphylococcus aureus; read-out: MIC
[7] = Solubility of the compound; assay type: physicochemical
[8] = AUC in methicillin-sensitive Staphylococcus aureus ARC516 infected in neutropenic CD1 mouse thigh model at 30 mg/kg, ip q24; assay type: ADME, organism-based; design: dose 30 mg/kg, route intraperitoneal; settings: in vivo
[9] = test system: Staphylococcus aureus; test: Antibacterial activity against methicillin-sensitive Staphylococcus aureus ARC516 infected in neutropenic CD1 mouse thigh model assessed as decrease in bacterial viable counts at 30 mg/kg, ip q24; assay type: functional; settings: route intraperitoneal
[10] = test system: Staphylococcus aureus; test: Antimicrobial activity against methicillin-sensitive Staphylococcus aureus by broth microdilution/CLSI method; assay type: functional; settings: Staphylococcus aureus; read-out: MIC
[11] = test system: Moraxella catarrhalis; test: Antimicrobial activity against Moraxella catarrhalis by broth microdilution/CLSI method; assay type: functional; settings: Moraxella catarrhalis; read-out: MIC
[12] = Clearance in dog at 10 mg/kg, iv; assay type: ADME, organism-based, Canis lupus familiaris; design: dose 10 mg/kg, route intravenous; settings: plasma
[13] = test system: Streptococcus pneumoniae; test: Antibacterial activity against Streptococcus pneumoniae by broth microdilution/CLSI method; assay type: functional; settings: Streptococcus pneumoniae; read-out: MIC
[14] = Bioavailability in CD1 mouse at 10 mg/kg, […]; assay type: ADME, organism-based; settings: in vivo
[15] = Clearance in CD1 mouse at 10 mg/kg, iv; assay type: ADME, organism-based; design: dose 10 mg/kg, route intravenous; settings: in vivo
[16] = Clearance in Wistar rat at 10 mg/kg, iv; assay type: ADME, organism-based; design: dose 10 mg/kg, route intravenous; settings: in vivo
[17] = target: T1, ATP-binding cassette sub-family C member 2 (Homo sapiens, UniProt Q92887); test: Inhibition of ATPase activity of human MRP2 assessed as inorganic phosphate
T1 sequence (Q92887 whole entry): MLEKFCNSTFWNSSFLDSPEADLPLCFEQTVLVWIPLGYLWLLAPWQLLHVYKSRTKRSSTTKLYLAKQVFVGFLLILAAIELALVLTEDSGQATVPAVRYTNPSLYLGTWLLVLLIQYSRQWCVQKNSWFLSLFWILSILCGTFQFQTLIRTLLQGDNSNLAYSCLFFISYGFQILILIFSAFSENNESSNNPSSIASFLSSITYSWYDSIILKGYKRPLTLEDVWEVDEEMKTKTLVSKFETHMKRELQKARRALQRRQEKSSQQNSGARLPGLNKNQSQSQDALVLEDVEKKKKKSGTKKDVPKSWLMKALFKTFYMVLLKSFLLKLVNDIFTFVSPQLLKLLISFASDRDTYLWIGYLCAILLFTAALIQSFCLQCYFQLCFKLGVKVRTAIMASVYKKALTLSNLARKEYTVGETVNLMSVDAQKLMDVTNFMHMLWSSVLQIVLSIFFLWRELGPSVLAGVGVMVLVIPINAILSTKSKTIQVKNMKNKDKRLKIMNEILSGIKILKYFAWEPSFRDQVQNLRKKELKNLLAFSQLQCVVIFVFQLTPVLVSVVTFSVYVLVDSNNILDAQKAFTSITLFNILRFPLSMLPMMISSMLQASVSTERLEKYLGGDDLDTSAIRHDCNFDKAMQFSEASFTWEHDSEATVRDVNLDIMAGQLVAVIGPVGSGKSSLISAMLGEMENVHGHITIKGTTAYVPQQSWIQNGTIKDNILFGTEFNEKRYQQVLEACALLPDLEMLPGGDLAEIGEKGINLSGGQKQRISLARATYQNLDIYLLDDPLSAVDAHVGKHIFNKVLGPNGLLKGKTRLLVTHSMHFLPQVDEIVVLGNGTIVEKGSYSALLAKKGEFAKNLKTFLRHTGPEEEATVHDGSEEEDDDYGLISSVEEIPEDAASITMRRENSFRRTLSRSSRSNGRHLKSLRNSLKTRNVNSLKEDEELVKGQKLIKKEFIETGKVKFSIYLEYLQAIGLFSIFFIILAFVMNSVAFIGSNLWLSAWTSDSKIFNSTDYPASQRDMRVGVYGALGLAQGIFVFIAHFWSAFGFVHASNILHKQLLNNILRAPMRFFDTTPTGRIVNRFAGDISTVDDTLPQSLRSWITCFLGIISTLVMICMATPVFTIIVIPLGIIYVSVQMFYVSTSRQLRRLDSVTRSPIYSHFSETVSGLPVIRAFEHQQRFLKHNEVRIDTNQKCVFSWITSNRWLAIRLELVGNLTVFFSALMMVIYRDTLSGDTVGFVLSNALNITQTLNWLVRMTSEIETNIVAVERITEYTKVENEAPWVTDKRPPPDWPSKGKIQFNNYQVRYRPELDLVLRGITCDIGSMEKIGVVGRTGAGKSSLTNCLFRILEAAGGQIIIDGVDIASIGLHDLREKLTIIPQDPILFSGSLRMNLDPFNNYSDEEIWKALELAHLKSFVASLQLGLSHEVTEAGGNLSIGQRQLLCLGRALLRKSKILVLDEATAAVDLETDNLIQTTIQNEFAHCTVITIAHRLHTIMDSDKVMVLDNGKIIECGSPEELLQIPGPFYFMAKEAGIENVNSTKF

[18] = target: T2, ATP-binding cassette sub-family C member 2 (Rattus norvegicus, UniProt Q63120); test: Stimulation of ATPase activity of rat Mrp2 assessed as inorganic phosphate
T2 sequence (Q63120 whole entry): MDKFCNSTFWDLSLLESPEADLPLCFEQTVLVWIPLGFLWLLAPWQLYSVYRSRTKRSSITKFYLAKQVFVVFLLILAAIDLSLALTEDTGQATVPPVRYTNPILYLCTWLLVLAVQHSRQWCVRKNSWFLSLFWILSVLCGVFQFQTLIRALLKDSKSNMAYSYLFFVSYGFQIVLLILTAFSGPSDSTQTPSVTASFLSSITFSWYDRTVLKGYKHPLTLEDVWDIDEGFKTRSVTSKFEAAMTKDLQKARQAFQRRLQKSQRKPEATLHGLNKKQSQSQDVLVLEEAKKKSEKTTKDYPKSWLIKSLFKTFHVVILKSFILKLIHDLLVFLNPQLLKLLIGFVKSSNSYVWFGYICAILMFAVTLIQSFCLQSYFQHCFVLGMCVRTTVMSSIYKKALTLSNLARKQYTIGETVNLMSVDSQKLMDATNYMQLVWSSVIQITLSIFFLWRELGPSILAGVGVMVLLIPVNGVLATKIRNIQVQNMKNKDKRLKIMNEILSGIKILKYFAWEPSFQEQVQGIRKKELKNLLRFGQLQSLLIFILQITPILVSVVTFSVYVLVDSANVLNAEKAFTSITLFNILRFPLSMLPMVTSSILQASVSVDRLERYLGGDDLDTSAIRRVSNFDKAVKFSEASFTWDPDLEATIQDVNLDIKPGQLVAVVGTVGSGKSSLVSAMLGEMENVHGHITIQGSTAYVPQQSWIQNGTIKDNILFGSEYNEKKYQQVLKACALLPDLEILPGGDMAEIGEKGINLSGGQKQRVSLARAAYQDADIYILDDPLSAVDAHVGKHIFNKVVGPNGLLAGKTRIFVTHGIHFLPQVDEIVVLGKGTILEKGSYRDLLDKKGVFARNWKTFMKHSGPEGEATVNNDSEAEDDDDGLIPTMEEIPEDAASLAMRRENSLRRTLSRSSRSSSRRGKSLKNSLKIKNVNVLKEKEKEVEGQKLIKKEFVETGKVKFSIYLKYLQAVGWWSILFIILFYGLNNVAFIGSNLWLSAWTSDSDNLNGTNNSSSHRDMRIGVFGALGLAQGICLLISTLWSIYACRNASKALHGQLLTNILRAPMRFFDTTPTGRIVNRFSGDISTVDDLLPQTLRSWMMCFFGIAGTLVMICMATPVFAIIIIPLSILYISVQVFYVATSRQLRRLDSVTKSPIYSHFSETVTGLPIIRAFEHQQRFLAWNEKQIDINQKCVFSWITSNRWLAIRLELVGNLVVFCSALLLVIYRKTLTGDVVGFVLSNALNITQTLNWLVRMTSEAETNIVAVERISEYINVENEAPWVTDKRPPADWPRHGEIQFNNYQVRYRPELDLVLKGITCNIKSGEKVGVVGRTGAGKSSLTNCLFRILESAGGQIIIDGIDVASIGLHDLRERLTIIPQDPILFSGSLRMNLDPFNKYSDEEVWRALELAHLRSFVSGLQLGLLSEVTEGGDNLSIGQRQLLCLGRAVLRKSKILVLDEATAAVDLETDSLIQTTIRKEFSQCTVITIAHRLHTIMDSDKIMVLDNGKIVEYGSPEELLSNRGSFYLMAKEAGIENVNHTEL

[19] = Clearance in rat at 10 mg/kg, iv; assay type: ADME, organism-based; design: dose 10 mg/kg, route intravenous; settings: in vivo
[20] = test system: Mus musculus; test: fAUC in methicillin-sensitive Staphylococcus aureus ARC516 infected in neutropenic CD1 mouse thigh model at 30 mg/kg, ip q24; assay type: ADME, organism-based; design: dose 30 mg/kg, route intraperitoneal; settings: in vivo
[21] = Percentage unbound in mouse plasma; assay type: ADME, cell-free
[22] = Octanol-phosphate buffer distribution coefficient, log D of the compound at pH 7.4 by shake flask method; assay type: physicochemical
[23] = test system: Escherichia coli; test: Antimicrobial activity against wild-type Escherichia coli Eco523 by broth microdilution/CLSI method; assay type: functional; settings: Escherichia coli, Eco523; read-out: MIC
[24] = target: T2, ATP-binding cassette sub-family C member 2; test: Inhibition of ATPase activity of rat Mrp2 assessed as inorganic phosphate
[25] = target: DNA gyrase subunit B (Staphylococcus aureus, UniProt P0A0K8); test: Inhibition of ATPase activity of Staphylococcus aureus GyrB
Chain of DNA gyrase subunit B (P0A0K8 whole entry): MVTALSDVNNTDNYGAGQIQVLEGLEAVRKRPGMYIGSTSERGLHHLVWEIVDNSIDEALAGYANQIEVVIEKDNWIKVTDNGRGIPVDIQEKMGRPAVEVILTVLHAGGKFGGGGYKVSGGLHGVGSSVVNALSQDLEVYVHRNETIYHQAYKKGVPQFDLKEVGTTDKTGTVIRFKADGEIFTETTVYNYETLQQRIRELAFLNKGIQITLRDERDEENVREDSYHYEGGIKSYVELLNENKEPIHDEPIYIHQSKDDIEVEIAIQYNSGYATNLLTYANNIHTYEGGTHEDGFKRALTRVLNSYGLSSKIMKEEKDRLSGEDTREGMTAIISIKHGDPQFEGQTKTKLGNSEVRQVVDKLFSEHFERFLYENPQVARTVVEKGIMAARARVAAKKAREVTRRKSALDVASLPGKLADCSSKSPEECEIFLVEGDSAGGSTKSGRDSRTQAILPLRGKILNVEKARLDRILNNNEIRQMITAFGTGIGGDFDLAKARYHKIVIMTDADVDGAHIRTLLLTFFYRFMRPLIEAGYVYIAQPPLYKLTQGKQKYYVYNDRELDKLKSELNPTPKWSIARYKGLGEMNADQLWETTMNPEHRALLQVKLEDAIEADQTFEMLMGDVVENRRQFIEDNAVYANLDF
Method in brief: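 IC50 was determined against S. aureus GyrB in the routine screening assay. The enzyme concentration limits resolution below 10 nM.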

[26] = Ratio of MIC for methicillin, quinolone-resistant Staphylococcus aureus to fraction unbound in human plasma; assay type: ADME
[27] = target: T1, ATP-binding cassette sub-family C member 2; test: Stimulation of ATPase activity of human MRP2 assessed as inorganic phosphate
[28] = Percentage unbound in rat plasma; assay type: ADME, cell-free
[29] = Dissociation constant, pKa of the compound; assay type: physicochemical
[30] = Clearance in TR-negative Wistar rat at 10 mg/kg, iv; assay type: ADME, organism-based; design: dose 10 mg/kg, route intravenous; settings: in vivo
[31] = Percentage unbound in dog plasma; assay type: ADME, cell-free, Canis lupus familiaris
[32] = Bioavailability in dog at 10 mg/kg, iv; assay type: ADME, organism-based, Canis lupus familiaris; settings: plasma
[33] = test system: Staphylococcus aureus; test: Antibacterial activity against methicillin-sensitive Staphylococcus aureus ARC516 infected in ip dosed neutropenic CD1 mouse thigh model assessed as decrease in bacterial viable counts treated for q24; assay type: functional; settings: ARC516, Thigh muscle
[34] = test system: Streptococcus pyogenes; test: Antimicrobial activity against Streptococcus pyogenes by broth microdilution/CLSI method; assay type: functional
[35] = test system: Escherichia coli; test: Antimicrobial activity against Escherichia coli tolC- by broth microdilution/CLSI method; assay type: functional; settings: Escherichia coli; read-out: MIC
[36] = Percentage unbound in human plasma; assay type: ADME, cell-free
[37] = test system: Staphylococcus aureus; test: Antibacterial activity against methicillin-sensitive Staphylococcus aureus ARC516 infected in neutropenic CD1 mouse thigh model assessed as decrease in bacterial viable counts at 30 mg/kg, ip q6; assay type: functional; settings: route intraperitoneal
Method in brief: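 Read-out is viable CFU recovered from the infected thigh after treatment. The change is expressed as log CFU relative to the bacterial burden at the start of treatment (the pre-treatment inoculum). Untreated infected controls are run in parallel and counted over the same infection-to-treatment interval.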

[38] = test system: Staphylococcus aureus; test: Antibacterial activity against methicillin-sensitive Staphylococcus aureus ARC516 infected in ip dosed neutropenic CD1 mouse thigh model assessed as decrease in bacterial viable counts treated for q6; assay type: functional; settings: ARC516, Thigh muscle
[39] = Bioavailability in Wistar rat at 10 mg/kg, […]; assay type: ADME, organism-based; settings: in vivo
[40] = test system: Mus musculus; test: fAUC in methicillin-sensitive Staphylococcus aureus ARC516 infected in neutropenic CD1 mouse thigh model at 30 mg/kg, ip q6; assay type: ADME, organism-based; design: dose 30 mg/kg, route intraperitoneal; settings: in vivo
[41] = AUC in methicillin-sensitive Staphylococcus aureus ARC516 infected in neutropenic CD1 mouse thigh model at 30 mg/kg, ip q6; assay type: ADME, organism-based; design: dose 30 mg/kg, route intraperitoneal; settings: in vivo
[42] = test system: Staphylococcus aureus; test: Antimicrobial activity against methicillin-resistant Staphylococcus aureus by broth microdilution/CLSI method; assay type: functional
[43] = test system: Enterococcus faecalis; test: Antimicrobial activity against vancomycin-resistant Enterococcus faecalis by broth microdilution/CLSI method; assay type: functional

SMILES | MIC90 [1] [µg/mL] | MIC90 [2] [µg/mL] | MIC90 [3] [µg/mL] | MIC90 [4] [µg/mL] | MIC90 [5] [µg/mL] | MIC [6] [µg/mL] | solubility [7] [µM] | MIC [1] [µg/mL] | MIC [10] [µg/mL] | MIC [11] [µg/mL] | clearance [12] [mL/min/kg] | MIC [13] [µg/mL] | bioavailability [14] [%] | clearance [15] [mL/min/kg] | clearance [16] [mL/min/kg] | clearance [19] [mL/min/kg] | fraction unbound [21] | logD [22] | MIC [23] [µg/mL] | IC50 [25] [µM] | also measured
CC[C@H]1OC(=O)[C@H](C)[C@@H](O[C@H]2C[C@@](C)(OC)[C@@H](O)[C@H](C)O2)[C@H](C)[C@@H](O[C@@H]2O[C@H](C)C[C@H](N(C)C)[C@H]2O)[C@](C)(O)C[C@@H](C)CN(C)[C@H](C)[C@@H](O)[C@]1(C)O [AZITHROMYCIN] | 2 (≈ 2.67 µM) | > 128 | 2 (≈ 2.67 µM) | > 128 | > 128 |  |  |  |  |  |  |  |  |  |  |  |  |  |  |  | 
COCC(COC)NC(=O)c1nc(N2CC[C@@H](NC(=O)c3[nH]c(C)c(Cl)c3Cl)[C@@H](OC)C2)sc1C(=O)O |  |  |  |  |  | 0.049 (≈ 0.0847 µM) | 860 (≈ 497 µg/mL) | 0.1 (≈ 0.173 µM) | 0.05 (≈ 0.0864 µM) | < 0.008 | 1.6 | 0.016 (≈ 0.0277 µM) | 25 | 5.35 | 13 | 18 | 0.042 | 1 | 23 (≈ 39.8 µM) | < 0.01 | AUC [8]: 148000 ng·h/mL; deltalog10CFU [9]: -0.16; IC50 [17]: 200 µM; EC50 [18]: > 200 µM; fAUC [20]: 6260 ng·h/mL; IC50 [24]: 75 µM; Ratio [26]: 2.3; EC50 [27]: > 200 µM; fraction unbound [28]: 0.038; pKa [29]: 4.5; clearance [30]: 3 mL/min/kg; fraction unbound [31]: 0.12; bioavailability [32]: 29%; MIC [33]: 0.03 µg/mL (≈ 0.0519 µM); MIC [34]: 0.016 µg/mL (≈ 0.0277 µM); MIC [35]: 1.3 µg/mL (≈ 2.25 µM); fraction unbound [36]: 0.021
CO[C@H]1CN(c2nc(-c3ncccn3)c(C(=O)O)s2)CC[C@H]1NC(=O)c1[nH]c(C)c(Cl)c1Cl |  |  |  |  |  | 0.12 (≈ 0.235 µM) | 350 (≈ 179 µg/mL) | 0.2 (≈ 0.391 µM) | 0.09 (≈ 0.176 µM) | 0.031 (≈ 0.0606 µM) | 1.9 | 0.008 (≈ 0.0156 µM) | 100 | 22 | 18 | 34 | 0.18 | 0.54 | 23 (≈ 45 µM) | < 0.01 | deltalog10CFU [37]: -1.57; MIC [38]: 0.06 µg/mL (≈ 0.117 µM); bioavailability [39]: 100%; fAUC [40]: 6700 ng·h/mL; Ratio [26]: 1.25; fraction unbound [28]: 0.19; pKa [29]: 5.2; AUC [41]: 37600 ng·h/mL; clearance [30]: 9.3 mL/min/kg; fraction unbound [31]: 0.24; bioavailability [32]: 100%; MIC [34]: 0.016 µg/mL (≈ 0.0313 µM); MIC [35]: 0.5 µg/mL (≈ 0.978 µM); fraction unbound [36]: 0.096
C[C@H]1COc2c(N3CCN(C)CC3)c(F)cc3c(=O)c(C(=O)O)cn1c23.C[C@H]1COc2c(N3CCN(C)CC3)c(F)cc3c(=O)c(C(=O)O)cn1c23.O [LEVOFLOXACIN] | 0.015 | 32 | 0.015 | 32 | > 128 |  |  |  |  |  |  |  |  |  |  |  |  |  |  |  | MIC90 [42]: 64 µg/mL; MIC90 [43]: 64 µg/mL
